In ChEMBL document CHEMBL4732217, “Design, synthesis, biological evaluation, and docking studies of novel (imidazol-5-yl)pyrimidine-based derivatives as dual BRAF/p38α inhibitors” (Eur J Med Chem, 2021):

Target: Mitogen-activated protein kinase 14 (Homo sapiens, UniProt Q16539)
Sequence (Q16539 whole entry): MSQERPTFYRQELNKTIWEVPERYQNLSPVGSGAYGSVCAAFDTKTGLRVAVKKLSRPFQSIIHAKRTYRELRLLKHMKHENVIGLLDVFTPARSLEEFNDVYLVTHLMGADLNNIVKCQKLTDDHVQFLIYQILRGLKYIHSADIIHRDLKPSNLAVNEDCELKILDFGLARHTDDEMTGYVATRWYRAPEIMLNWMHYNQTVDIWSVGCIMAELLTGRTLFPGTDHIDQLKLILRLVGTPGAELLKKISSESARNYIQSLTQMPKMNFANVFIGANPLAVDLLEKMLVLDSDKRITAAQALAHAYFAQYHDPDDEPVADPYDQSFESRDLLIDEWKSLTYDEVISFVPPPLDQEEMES
Assay: Inhibition of p38 alpha (unknown origin) at 10 uM using Ser/Thr 15 as substrate incubated for 1 hr in presence of ATP by Z'-Lyte assay relative to control
Settings: not given
Procedure, shortened: (§1)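 Run by a commercial kinase profiling service at 100 µM ATP. Single-point screening was followed by 5-point titration (1 nM, 10 nM, 100 nM, 1 µM, 10 µM) for IC50.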
`O=S(=O)(NCCCNc1nccc(-c2[nH]c(-c3ccccc3)nc2-c2ccc(Cl)c(O)c2)n1)c1ccccc1` gave an inhibition of 82.2%. `COc1cc(-c2nc(-c3ccccc3)[nH]c2-c2ccnc(NCCCNS(=O)(=O)c3ccc(C(F)(F)F)cc3)n2)ccc1F` gave an inhibition of 48.6%. Work on `O=S(=O)(NCCCNc1nccc(-c2[nH]c(-c3ccccc3)nc2-c2ccc(Cl)c(O)c2)n1)c1ccc(C(F)(F)F)cc1` yielded an inhibition of 54.3%. Work on `COc1cc(-c2nc(-c3ccccc3)[nH]c2-c2ccnc(NCCCNS(=O)(=O)c3ccc(C(F)(F)F)cc3)n2)ccc1Cl` yielded an inhibition of 18.9%. Molecule `O=S(=O)(NCCCNc1nccc(-c2[nH]c(-c3ccccc3)nc2-c2ccc(Cl)c(O)c2)n1)c1ccc(Cl)cc1` has an inhibition of 70.8%. Molecule `COc1cc(-c2nc(-c3ccccc3)[nH]c2-c2ccnc(NCCCNS(=O)(=O)c3ccc(Br)cc3)n2)ccc1Cl` has an inhibition of 30%. For `COc1cc(-c2nc(-c3ccccc3)[nH]c2-c2ccnc(NCCCNS(=O)(=O)c3ccc(C)cc3)n2)ccc1F`, the inhibition was 79.4%. `O=S(=O)(NCCCNc1nccc(-c2[nH]c(-c3ccccc3)nc2-c2ccc(F)c(O)c2)n1)c1ccc(Cl)cc1` showed an inhibition of 84.9%. `COc1cc(-c2nc(-c3ccccc3)[nH]c2-c2ccnc(NCCCNS(=O)(=O)c3cccc4ccccc34)n2)ccc1Cl` gave an inhibition of 27.1%. `COc1cc(-c2nc(-c3ccccc3)[nH]c2-c2ccnc(NCCCNS(=O)(=O)c3cccc(F)c3)n2)ccc1Cl` showed an inhibition of 58.3%.

Target: Serine/threonine-protein kinase B-raf (Homo sapiens, UniProt P15056, V600E)
Sequence (P15056 2-766 V600E limits assumed): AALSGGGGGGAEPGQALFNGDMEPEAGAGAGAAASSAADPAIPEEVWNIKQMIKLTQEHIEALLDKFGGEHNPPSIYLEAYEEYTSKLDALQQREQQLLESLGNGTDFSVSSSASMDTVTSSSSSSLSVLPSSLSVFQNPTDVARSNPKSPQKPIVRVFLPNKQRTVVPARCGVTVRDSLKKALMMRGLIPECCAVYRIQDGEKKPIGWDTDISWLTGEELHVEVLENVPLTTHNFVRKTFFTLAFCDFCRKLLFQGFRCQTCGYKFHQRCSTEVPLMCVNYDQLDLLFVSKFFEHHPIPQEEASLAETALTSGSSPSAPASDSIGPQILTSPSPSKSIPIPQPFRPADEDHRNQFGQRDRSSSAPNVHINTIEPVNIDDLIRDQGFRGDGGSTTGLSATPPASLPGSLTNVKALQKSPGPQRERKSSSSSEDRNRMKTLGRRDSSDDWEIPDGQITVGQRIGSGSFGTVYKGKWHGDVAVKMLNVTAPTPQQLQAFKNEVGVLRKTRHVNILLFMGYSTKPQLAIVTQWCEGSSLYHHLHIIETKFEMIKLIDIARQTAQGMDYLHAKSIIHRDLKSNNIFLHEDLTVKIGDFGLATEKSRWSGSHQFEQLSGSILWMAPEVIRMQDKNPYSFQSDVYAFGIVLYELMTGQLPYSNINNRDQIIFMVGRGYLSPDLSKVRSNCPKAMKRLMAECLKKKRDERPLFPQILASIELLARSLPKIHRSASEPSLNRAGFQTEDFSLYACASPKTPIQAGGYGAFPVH
Assay: Inhibition of BRAF V600E mutant (unknown origin) using Ser/Thr 03 as substrate after 1 hr in presence of ATP by Z'-LYTE assay
Settings: not given
For `O=S(=O)(NCCCNc1nccc(-c2[nH]c(-c3ccccc3)nc2-c2ccc(Cl)c(O)c2)n1)c1ccccc1`, the IC50 was 0.00425 µM.

Test system: not listed separately
Assay: Selectivity index, ratio of IC50 for human IOSE-80PC cells to IC50 for human LOX IMVI cells
Settings: not given
Procedure, shortened: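 IC50 against IOSE-80PC normal ovarian epithelial cells (MTT, 5-dose) divided by IC50 against LOX-IMVI melanoma cells (MTT, 24 h compound exposure, means of duplicate experiments ± S.D.).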
In the case of `O=S(=O)(NCCCNc1nccc(-c2[nH]c(-c3ccccc3)nc2-c2ccc(Cl)c(O)c2)n1)c1ccccc1`, the Ratio IC50 is reported as > 3.8. With `COc1cc(-c2nc(-c3ccccc3)[nH]c2-c2ccnc(NCCCNS(=O)(=O)c3ccc(C(F)(F)F)cc3)n2)ccc1Cl` the Ratio IC50 was > 5.62.

Test system: Serine/threonine-protein kinase B-raf (Homo sapiens), P15056 [V600E]
Sequence (P15056 whole entry V600E): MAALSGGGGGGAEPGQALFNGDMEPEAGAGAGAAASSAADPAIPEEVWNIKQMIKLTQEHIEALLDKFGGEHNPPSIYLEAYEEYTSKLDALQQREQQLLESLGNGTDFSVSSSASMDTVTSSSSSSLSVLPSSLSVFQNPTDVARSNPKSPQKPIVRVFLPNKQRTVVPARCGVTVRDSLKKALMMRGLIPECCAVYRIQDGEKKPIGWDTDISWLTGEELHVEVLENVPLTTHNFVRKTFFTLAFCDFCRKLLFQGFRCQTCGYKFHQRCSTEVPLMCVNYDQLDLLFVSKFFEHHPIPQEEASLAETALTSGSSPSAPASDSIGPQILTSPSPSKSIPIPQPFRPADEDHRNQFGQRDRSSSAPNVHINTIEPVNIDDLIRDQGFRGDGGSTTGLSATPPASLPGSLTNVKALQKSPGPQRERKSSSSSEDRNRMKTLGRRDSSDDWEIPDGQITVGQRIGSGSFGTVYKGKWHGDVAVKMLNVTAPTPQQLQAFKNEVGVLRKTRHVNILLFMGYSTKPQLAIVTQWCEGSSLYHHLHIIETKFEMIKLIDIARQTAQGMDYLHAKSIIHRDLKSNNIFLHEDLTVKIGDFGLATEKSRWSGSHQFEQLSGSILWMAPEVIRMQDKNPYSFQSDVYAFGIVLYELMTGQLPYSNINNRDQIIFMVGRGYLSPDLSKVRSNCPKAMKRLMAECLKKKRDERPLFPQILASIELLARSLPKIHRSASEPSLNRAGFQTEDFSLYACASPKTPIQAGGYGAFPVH
Assay: Inhibition of BRAF V600E mutant (unknown origin) at 10 uM using Ser/Thr 03 as substrate after 1 hr in presence of ATP by Z'-LYTE assay relative to control
Settings: not given
Procedure, shortened: as §1
Molecule `O=S(=O)(NCCCNc1nccc(-c2[nH]c(-c3ccccc3)nc2-c2ccc(Cl)c(O)c2)n1)c1ccccc1` has an inhibition of 99.4%. With `COc1cc(-c2nc(-c3ccccc3)[nH]c2-c2ccnc(NCCCNS(=O)(=O)c3ccc(C(F)(F)F)cc3)n2)ccc1F` the inhibition was 42.4%. In the case of `O=S(=O)(NCCCNc1nccc(-c2[nH]c(-c3ccccc3)nc2-c2ccc(Cl)c(O)c2)n1)c1ccc(C(F)(F)F)cc1`, the inhibition is reported as 99.2%. Molecule `COc1cc(-c2nc(-c3ccccc3)[nH]c2-c2ccnc(NCCCNS(=O)(=O)c3ccc(C(F)(F)F)cc3)n2)ccc1Cl` has an inhibition of 55.9%. `O=S(=O)(NCCCNc1nccc(-c2[nH]c(-c3ccccc3)nc2-c2ccc(Cl)c(O)c2)n1)c1ccc(Cl)cc1` gave an inhibition of 99.7%. `COc1cc(-c2nc(-c3ccccc3)[nH]c2-c2ccnc(NCCCNS(=O)(=O)c3ccc(Br)cc3)n2)ccc1Cl` gave an inhibition of 88.3%. `COc1cc(-c2nc(-c3ccccc3)[nH]c2-c2ccnc(NCCCNS(=O)(=O)c3ccc(C)cc3)n2)ccc1F` gave an inhibition of 82.4%. Molecule `O=S(=O)(NCCCNc1nccc(-c2[nH]c(-c3ccccc3)nc2-c2ccc(F)c(O)c2)n1)c1ccc(Cl)cc1` has an inhibition of 93.9%. `COc1cc(-c2nc(-c3ccccc3)[nH]c2-c2ccnc(NCCCNS(=O)(=O)c3cccc4ccccc34)n2)ccc1Cl` gave an inhibition of 90%. Work on `COc1cc(-c2nc(-c3ccccc3)[nH]c2-c2ccnc(NCCCNS(=O)(=O)c3cccc(F)c3)n2)ccc1Cl` yielded an inhibition of 84.9%.

Test system: LOX IMVI
Assay: cells
Assay type: functional, cell-based
Settings: Homo sapiens, 24 h
`O=S(=O)(NCCCNc1nccc(-c2[nH]c(-c3ccccc3)nc2-c2ccc(Cl)c(O)c2)n1)c1ccccc1` showed an IC50 of 2.63 µM. With `COc1cc(-c2nc(-c3ccccc3)[nH]c2-c2ccnc(NCCCNS(=O)(=O)c3ccc(C(F)(F)F)cc3)n2)ccc1F` the IC50 was 75.2 µM. `O=S(=O)(NCCCNc1nccc(-c2[nH]c(-c3ccccc3)nc2-c2ccc(Cl)c(O)c2)n1)c1ccc(C(F)(F)F)cc1` gave an IC50 of 10.1 µM. `COc1cc(-c2nc(-c3ccccc3)[nH]c2-c2ccnc(NCCCNS(=O)(=O)c3ccc(C(F)(F)F)cc3)n2)ccc1Cl` gave an IC50 of 1.78 µM. Work on `O=S(=O)(NCCCNc1nccc(-c2[nH]c(-c3ccccc3)nc2-c2ccc(Cl)c(O)c2)n1)c1ccc(Cl)cc1` yielded an IC50 of 61.3 µM. `COc1cc(-c2nc(-c3ccccc3)[nH]c2-c2ccnc(NCCCNS(=O)(=O)c3ccc(Br)cc3)n2)ccc1Cl` showed an IC50 of 23.7 µM. `COc1cc(-c2nc(-c3ccccc3)[nH]c2-c2ccnc(NCCCNS(=O)(=O)c3ccc(C)cc3)n2)ccc1F` showed an IC50 of 2.59 µM. Work on `O=S(=O)(NCCCNc1nccc(-c2[nH]c(-c3ccccc3)nc2-c2ccc(F)c(O)c2)n1)c1ccc(Cl)cc1` yielded an IC50 of 14.2 µM. For `COc1cc(-c2nc(-c3ccccc3)[nH]c2-c2ccnc(NCCCNS(=O)(=O)c3cccc4ccccc34)n2)ccc1Cl`, the IC50 was 13.5 µM. In the case of `COc1cc(-c2nc(-c3ccccc3)[nH]c2-c2ccnc(NCCCNS(=O)(=O)c3cccc(F)c3)n2)ccc1Cl`, the IC50 is reported as 5.11 µM.

Test system: not listed separately
Assay: Cytotoxicity against human IOSE-80PC cells assessed as reduction in cell viability incubated for 24 hrs by MTT assay
Assay type: cell-based, IOSE80pc
Settings: not given
Procedure, shortened: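 Human ovarian epithelial IOSE-80PC cells grown in RPMI 1640 with FBS and penicillin-streptomycin, seeded at 1 × 10⁵/mL, exposed to a range of compound concentrations in 5-dose mode. Viability read by MTT; IC50 derived.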
For `O=S(=O)(NCCCNc1nccc(-c2[nH]c(-c3ccccc3)nc2-c2ccc(Cl)c(O)c2)n1)c1ccccc1`, the IC50 was > 10 µM. In the case of `COc1cc(-c2nc(-c3ccccc3)[nH]c2-c2ccnc(NCCCNS(=O)(=O)c3ccc(C(F)(F)F)cc3)n2)ccc1Cl`, the IC50 is reported as > 10 µM.
